Laboratory results reported in ChEMBL document CHEMBL1926651, “Design, synthesis, antiviral and cytostatic evaluation of novel isoxazolidine nucleotide analogues with a 1,2,3-triazole linker” (Eur J Med Chem, 2012).
The source made the active and inactive calls. The calls are words filed in the database; no cut-off is given here.

Tests used:
Human alphaherpesvirus 1 [1] = assay: Antiviral activity against Herpes simplex virus 1 KOS infected in human HEL cells assessed as inhibition of viral plaque formation at 250 uM; assay type: functional, organism-based
Method in brief: (§1)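 Confluent host cell monolayers were inoculated with 100 CCID50 of virus in the presence of test compound at serial dilutions (250, 50, 10, … μM). Viral cytopathicity was scored once it reached completion in untreated virus-infected controls.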

Human alphaherpesvirus 2 = assay: Antiviral activity against Herpes simplex virus 2 G infected in human HEL cells assessed as inhibition of viral plaque formation at 250 uM; assay type: functional, organism-based; details: strain G
Human alphaherpesvirus 1 [2] = assay: Antiviral activity against thymidine kinase-deficient acv-resistant Herpes simplex virus 1 KOS infected in human HEL cells assessed as inhibition of viral plaque formation at 250 uM; assay type: functional, organism-based
Vaccinia virus = assay: Antiviral activity against Vaccinia virus infected in human HEL cells assessed as inhibition of viral plaque formation at 250 uM; assay type: functional, organism-based; details: Orthopoxvirus vaccinia; method in brief: as §1
[3] = test system: Vesicular stomatitis virus; assay: Antiviral activity against Vesicular stomatitis virus infected in human HEL cells assessed as inhibition of viral plaque formation at 250 uM; assay type: functional, organism-based; method in brief: as §1
Human betaherpesvirus 5 [4] = assay: Antiviral activity against Human cytomegalovirus AD169 infected in human HEL cells assessed as inhibition of viral plaque formation at 250 uM; assay type: functional, organism-based
Human betaherpesvirus 5 [5] = assay: Antiviral activity against Human cytomegalovirus Davis infected in human HEL cells assessed as inhibition of viral plaque formation at 250 uM; assay type: functional, organism-based
Human alphaherpesvirus 3 [6] = assay: Antiviral activity against thymidine kinase-positive Varicella Zoster virus Oka infected in human HEL cells assessed as inhibition of viral plaque formation at 250 uM; assay type: functional, cell-based; details: strain Oka vaccine
Human alphaherpesvirus 3 [7] = assay: Antiviral activity against thymidine kinase-deficient Varicella Zoster virus 07/1 infected in human HEL cells assessed as inhibition of viral plaque formation at 250 uM; assay type: functional, organism-based
Human respirovirus 3 = assay: Antiviral activity against Parainfluenza-3 virus infected in african green monkey Vero cells assessed as inhibition of viral plaque formation at 250 uM; assay type: functional, organism-based; method in brief: as §1
[8] = test system: Mammalian orthoreovirus 1; assay: Antiviral activity against Reovirus-1 infected in african green monkey Vero cells assessed as inhibition of viral plaque formation at 250 uM; assay type: functional, organism-based; method in brief: as §1
Sindbis virus = assay: Antiviral activity against Sindbis virus infected in african green monkey Vero cells assessed as inhibition of viral plaque formation at 250 uM; assay type: functional, organism-based; method in brief: as §1
Coxsackievirus B4 [9] = assay: Antiviral activity against Coxsackievirus B4 infected in african green monkey Vero cells assessed as inhibition of viral plaque formation at 250 uM; assay type: functional, organism-based; method in brief: as §1
Punta Toro virus = assay: Antiviral activity against Punta Toro virus infected in african green monkey Vero cells assessed as inhibition of viral plaque formation at 250 uM; assay type: functional, organism-based
[10] = test system: Vesicular stomatitis virus; assay: Antiviral activity against Vesicular stomatitis virus infected in human Hela cells assessed as inhibition of viral plaque formation at 250 uM; assay type: functional, organism-based
Coxsackievirus B4 [11] = assay: Antiviral activity against Coxsackievirus B4 infected in human HeLa cells assessed as inhibition of viral plaque formation at 250 uM; assay type: functional, organism-based; method in brief: as §1
[12] = test system: Respiratory syncytial virus; assay: Antiviral activity against Respiratory syncytial virus infected in human HeLa cells assessed as inhibition of viral plaque formation at 250 uM; assay type: functional, organism-based; method in brief: as §1
Felid alphaherpesvirus 1 = assay: Antiviral activity against Felid herpesvirus 1 infected in CrFK cells assessed as inhibition of viral plaque formation at 250 uM; assay type: functional, organism-based; method in brief: as §1
Feline coronavirus = assay: Antiviral activity against Feline coronavirus infected in CrFK cells assessed as inhibition of viral plaque formation at 250 uM; assay type: functional, organism-based; method in brief: as §1
[13] = test system: Human immunodeficiency virus 2; assay: Antiviral activity against Human immunodeficiency virus 2 infected in human CEM cells assessed as inhibition of virus-induced giant cell formation after 4 days by microscopic analysis; assay type: functional, organism-based; details: CCRF-CEM
Method in brief: (§2)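 CEM cells at about 3 × 10⁵ cells/cm³ were infected with 100 CCID50/mL of HIV-1(IIIB) or HIV-2(ROD), then seeded into wells holding test compound dilutions. After 4 days at 37 °C, virus-induced giant cell formation was scored microscopically.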

[14] = test system: Human immunodeficiency virus 1; assay: Antiviral activity against Human immunodeficiency virus 1 infected in human CEM cells assessed as inhibition of virus-induced giant cell formation after 4 days by microscopic analysis; assay type: functional, organism-based; details: CCRF-CEM; method in brief: as §2
HEL [15] = assay: Cytotoxicity against human HEL cells assessed as change in cell morphology up to 100 uM; assay type: cell-based
Method in brief: (§3)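 Uninfected host-cell cultures were examined under the microscope. MCC was taken as the lowest compound concentration producing a detectable alteration of normal cell morphology, assessed at concentrations up to 100 μM.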

HeLa [16] = assay: Cytotoxicity against human HeLa cells assessed as change in cell morphology up to 100 uM; assay type: cell-based; method in brief: as §3
Vero = assay: Cytotoxicity against african green monkey Vero cells assessed as change in cell morphology up to 100 uM; assay type: cell-based; details: chlorocebus sabaeus; method in brief: as §3
MDCK = assay: Cytotoxicity against MDCK cells assessed as change in cell morphology up to 100 uM; assay type: cell-based, Canis lupus familiaris; details: dog; method in brief: as §3
[17] = Cytotoxicity against CRFK cells assessed as change in cell morphology up to 100 uM; assay type: cell-based, Felis catus; details: cat; method in brief: as §3
HEL [18] = assay: Cytotoxicity against human HEL cells 3 days by coulter counting; assay type: functional; details: 72 h
Method in brief: (§4)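 Cells were suspended at 300,000–500,000 cells/mL and added 1:1 to compound dilutions. Incubation was at 37 °C, 2 days for L1210 and 3 days for CEM, HeLa and HEL. Cells were counted with a Coulter counter. CC50 is the concentration inhibiting cell proliferation by 50%.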

HeLa [19] = assay: Cytotoxicity against human HeLa cells 3 days by coulter counting; assay type: functional; details: 72 h; method in brief: as §4
CCRF-CEM = assay: Cytotoxicity against human CEM cells 3 days by coulter counting; assay type: functional; details: 72 h; method in brief: as §4
L1210 = assay: Cytotoxicity against mouse L1210 cells 2 days by coulter counting; assay type: functional; details: L1210, 48 h; method in brief: as §4

| SMILES | Activity (Human alphaherpesvirus 1 [1]) | Activity (Human alphaherpesvirus 2) | Activity (Human alphaherpesvirus 1 [2]) | Activity (Vaccinia virus) | Activity [3] | Activity (Human betaherpesvirus 5 [4]) | Activity (Human betaherpesvirus 5 [5]) | Activity (Human alphaherpesvirus 3 [6]) | Activity (Human alphaherpesvirus 3 [7]) | Activity (Human respirovirus 3) | Activity [8] | Activity (Sindbis virus) | Activity (Coxsackievirus B4 [9]) | Activity (Punta Toro virus) | Activity [10] | Activity (Coxsackievirus B4 [11]) | Activity [12] | Activity (Felid alphaherpesvirus 1) | Activity (Feline coronavirus) | Activity [13] | other results |
| --- | --- | --- | --- | --- | --- | --- | --- | --- | --- | --- | --- | --- | --- | --- | --- | --- | --- | --- | --- | --- | --- |
| CCOP(=O)(OCC)[C@@H]1C[C@@H](n2cc(-c3cccc(F)c3)nn2)ON1C (racemic) | inactive | inactive | inactive | inactive | inactive | inactive | inactive | inactive | inactive | inactive | inactive | inactive | inactive | inactive | inactive | inactive | inactive | inactive | inactive | inactive | Activity [14]: inactive; Activity (HEL [15]): Non-toxic; Activity (HeLa [16]): Non-toxic; Activity (Vero): Non-toxic; Activity (MDCK): Non-toxic; Activity [17]: Non-toxic; CC50 (HEL [18]): 40 µM; CC50 (HeLa [19]): ≥ 250 µM; CC50 (CCRF-CEM): > 250 µM; CC50 (L1210): ≥ 250 µM |
| CCOP(=O)(OCC)[C@@H]1C[C@@H](n2cc(-c3ccc(F)cc3F)nn2)ON1C (racemic) | inactive | inactive | inactive | inactive | inactive | inactive | inactive | inactive | inactive | inactive | inactive | inactive | inactive | inactive | inactive | inactive | inactive | inactive | inactive | inactive | Activity [14]: inactive; Activity (HEL [15]): Non-toxic; Activity (HeLa [16]): Non-toxic; Activity (Vero): Non-toxic; Activity (MDCK): Non-toxic; Activity [17]: Non-toxic; CC50 (HEL [18]): 59 µM; CC50 (HeLa [19]): 162 µM; CC50 (CCRF-CEM): ≥ 250 µM; CC50 (L1210): 131 µM |
| CCOP(=O)(OCC)[C@@H]1C[C@@H](n2cc(-c3ccccn3)nn2)ON1C (racemic) | inactive | inactive | inactive | inactive | inactive | inactive | inactive | inactive | inactive | inactive | inactive | inactive | inactive | inactive | inactive | inactive | inactive | inactive | inactive | inactive | Activity [14]: inactive; Activity (HEL [15]): Non-toxic; Activity (HeLa [16]): Non-toxic; Activity (Vero): Non-toxic; Activity (MDCK): Non-toxic; Activity [17]: Non-toxic; CC50 (HEL [18]): 62 µM; CC50 (HeLa [19]): > 250 µM; CC50 (CCRF-CEM): > 250 µM; CC50 (L1210): ≥ 250 µM |
| CCOP(=O)(OCC)[C@@H]1C[C@@H](n2cc(-c3ccccc3F)nn2)ON1C (relative stereo) | inactive | inactive | inactive | inactive | inactive | inactive | inactive | inactive | inactive | inactive | inactive | inactive | inactive | inactive | inactive | inactive | inactive | inactive | inactive | inactive | Activity [14]: inactive; Activity (HEL [15]): Non-toxic; Activity (HeLa [16]): Non-toxic; Activity (Vero): Non-toxic; Activity (MDCK): Non-toxic; Activity [17]: Non-toxic; CC50 (HEL [18]): 73 µM; CC50 (HeLa [19]): 202 µM; CC50 (CCRF-CEM): > 250 µM; CC50 (L1210): 120 µM |
| CCOP(=O)(OCC)[C@@H]1C[C@H](n2cc(-c3ccccc3)nn2)ON1C (relative stereo) | inactive | inactive | inactive | inactive | inactive | inactive | inactive | inactive | inactive | inactive | inactive | inactive | inactive | inactive | inactive | inactive | inactive | inactive | inactive | inactive | Activity [14]: inactive; Activity (HEL [15]): Non-toxic; Activity (HeLa [16]): Non-toxic; Activity (Vero): Non-toxic; Activity (MDCK): Non-toxic; Activity [17]: Non-toxic; CC50 (HEL [18]): 54 µM; CC50 (HeLa [19]): > 250 µM; CC50 (CCRF-CEM): > 250 µM; CC50 (L1210): 172 µM |
| CCOP(=O)(OCC)[C@@H]1C[C@H](n2cc(-c3ccccc3F)nn2)ON1C (relative stereo) | inactive | inactive | inactive | inactive | inactive | inactive | inactive | inactive | inactive | inactive | inactive | inactive | inactive | inactive | inactive | inactive | inactive | inactive | inactive | inactive | Activity [14]: inactive; Activity (HEL [15]): Non-toxic; Activity (HeLa [16]): Non-toxic; Activity (Vero): Non-toxic; Activity (MDCK): Non-toxic; Activity [17]: Non-toxic; CC50 (HEL [18]): 41 µM; CC50 (HeLa [19]): 247 µM; CC50 (CCRF-CEM): > 250 µM; CC50 (L1210): 122 µM |
